# Shown are actives, neighbours in structure and some others; about 3.5% of the full set was active somewhere.
# PglD inh – C. jejuni PglD acetyltransferase inhibitors, primary screen, biochemical, DTNB colorimetric, single point; UDP-N-acetylbacillosamine N-acetyltransferase PglD (Campylobacter jejuni); purified PglD enzyme, DTNB colorimetric CoA detection; inhibition, % at 12.5 µM; 360,000 compounds, 0.098% hits; AID 602405, 2012; in the data active = inhibition above about 16%, passing the limit was not always enough
# PGC1a acetyl inh – inhibitors of PGC1a acetylation signal, primary screen, cell-based, U2OS, AlphaScreen, inhibitor mode. 350,000 compounds, 0.17% hits. AID 651687, 2012. inhibition, % at 15.6 µM. AlphaScreen anti-acetyl-lysine; with virally co-expressed GCN5 acetyltransferase;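 active = every replicate shows inhibition of at least 40%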
# HIV Env fusion – inhibitors of HIV-1 Env-driven cell-cell fusion, primary screen, HeLa-JRFL effector, CEM21 target cells, luciferase; inhibition, % at 12.3 µM; 360,000 compounds, 1.1% hits;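 active = mean replicate inhibition score of at least 50 and every replicate individually at or above 50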
# DENV2 CPE rescue – inhibitors of DENV2 cytopathic effect, primary screen, cell-based, plate reader, single concentration; DENV2-infected cells, cytopathic effect rescue; CPE inhibition, % at 9.99 µM; 350,000 compounds, 1.7% hits; AID 651640, 2012; in the data active = CPE inhibition above about 20%, passing the limit was not always enough; tested in BHK-21 cells
# FN deposit inh – inhibitors of fibronectin matrix deposition, primary screen, AH1F cells, Alexa488-fibronectin fluorescence, plate reader | AH1F fibroblasts, overnight | AID 743247, 2014 | inhibition, % at 12.6 µM | 350,000 compounds, 0.086% hits;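 active = mean inhibition across replicates of 30% or more, regardless of how many single replicates reach that level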
#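 Material: AH1F fibroblast monolayer depositing Alexa488-labelled fibronectin into matrix / Amount: 10000 AH1F cells per well / Signal: fluorescence 485/525 nm / Medium: DMEM, 2% serum / Compound: single dose, pinned / Incubation: 1 h cell adhesion before compound, then overnight fibronectin incubation / Reagent: Alexa488-FN, 24 nM final / Read-out: inhibition of fibronectin deposition signal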
# Ecoli rRNA inh – reduced GFP signal of wild-type E. coli, primary screen, bacterial rRNA inhibitor project, GFP/RFP fluorescence, OD600, single point; 350,000 compounds, 1.6% hits; GFP signal change (wild-type ribosome), % (test concentration not listed); E. coli WT GFP vs humanized-ribosome RFP mutants, 24 h; active compounds read low; DMSO median 0, no signal -100; AID 720706, 2013;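 active = significant combined selectivity score with lowered wild-type GFP, culture density cut under 30%, mutant RFP and density less affected; inactive = any of these conditions unmet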
# Numbers stand for hits; - = inactive; . = no result shown; [ ] = another dose, or the depositor's remark.
SMILES,PglD inh,PGC1a acetyl inh,HIV Env fusion,DENV2 CPE rescue,FN deposit inh,Ecoli rRNA inh
COc1ccc(S(=O)(=O)Cc2ccc(C(=O)NC3CC3)o2)cc1,-,-,-,24.5,-,-
CCOC(=O)[C@]12CCCC=C1N(CCC1=CCCCC1)C(=O)[C@H](CC(=O)NCCC(C)C)C2,.,.,-,-,-,-
C[C@H](CO)N1C[C@H](C)[C@@H](CN(C)S(=O)(=O)c2ccc(Cl)cc2)Oc2ccc(NC(=O)Nc3ccccc3)cc2CC1=O,-,-,.,-,.,-
C[C@@H]1CCCCO[C@H](CN(C)Cc2ccncc2)[C@@H](C)CN([C@H](C)CO)C(=O)c2cc(NS(=O)(=O)c3ccccc3)ccc2O1,-,-,-,21,-,-
COCC#Cc1ccc2c(c1)O[C@@H](CN(C)C(=O)c1ccccc1)[C@@H](C)CN([C@@H](C)CO)S2(=O)=O,-,-,-,-,.,-
CC(C)CC#Cc1ccc2c(c1)O[C@@H](CN(C)Cc1ccc(F)cc1)[C@@H](C)CN([C@H](C)CO)S2(=O)=O,-,-,-,45,.,-
C[C@@H]1CCCCO[C@@H](CN(C)C(=O)c2ccncc2)[C@H](C)CN([C@H](C)CO)C(=O)c2cc(NS(=O)(=O)c3cn(C)cn3)ccc2O1,-,-,-,-,.,-
C[C@@H]1CN([C@@H](C)CO)C(=O)c2cc(N(C)C)ccc2O[C@H]1CN(C)C(=O)Nc1ccc2c(c1)OCO2,-,-,-,40,.,-
CCCc1cc(=O)n2[nH]cc(-c3ccc(Cl)cc3)c2n1,-,.,84.9,-,-,-
CN(C)CCNc1ncnc2c1cnn2-c1ccc(Cl)cc1,-,-,-,40,-,-
O=C1Nc2ccc(F)cc2C12Nc1ccccc1-c1nnc(SCc3ccccc3)nc1O2 (stereo not drawn),-,-,.,-,.,-17
O=C(c1ccccc1)N1CC2(C1)[C@H](c1ccccc1)[C@@H](CO)N2C(=O)CC1CC1,.,-,.,25.5,.,-
CCc1ccc2nc(NC(=O)CSCc3c(C)noc3C)sc2c1,-,-,-,.,-,.
CO[C@@H]1CN(C)C(=O)c2ccc(NC(=O)Nc3ccc(C(F)(F)F)cc3)cc2OC[C@@H](C)NC[C@@H]1C,.,-,.,-,-,-
N#C[C@H]1[C@@H](c2ccc(-c3ccccc3)cc2)[C@@H](CO)N1S(=O)(=O)Cc1ccccc1,-,-,62.5[16.7 µM],-,-,-
O=C(NC1CCCCC1)C(c1ccc(F)cc1)N(Cc1ccco1)C(=O)c1csnn1 (stereo not drawn),-,-,63,-,-,-
COc1ccccc1-c1ccc2c(c1)O[C@H](CN(C)S(=O)(=O)c1ccc(C)cc1)[C@H](C)CN([C@@H](C)CO)S2(=O)=O,-,-,43[16.7 µM],-,.,-
CC(C)NC(=O)N(C)C[C@@H]1Oc2ccc(NC(=O)CCC(F)(F)F)cc2CC(=O)N([C@H](C)CO)C[C@@H]1C,-,-,.,-,.,-
Cc1ccc(S(=O)(=O)N2CCN(CC(=O)Nc3ccc4c(c3)CCC4)CC2)cc1C,-,-,-,.,-,.
C[C@@H]1CCCCO[C@@H](CN(C)C(=O)c2ccccc2)[C@H](C)CN([C@@H](C)CO)C(=O)c2cc(NC(=O)Nc3ccc4c(c3)OCO4)ccc2O1,-,-,-,-,.,-
C[C@H](CO)N1C[C@H](C)[C@H](CN(C)Cc2ccncc2)Oc2ncc(C#Cc3ccccn3)cc2C1=O,-,-,-,-,-,-
CCn1c(COc2ccccc2)nnc1SCC(=O)c1cccc([N+](=O)[O-])c1,-,-,.,-,.,-24
CC(C)NC(=O)N(C)C[C@H]1Oc2cc(C#CC3CC3)ccc2S(=O)(=O)N([C@H](C)CO)C[C@H]1C,-,-,-,-,.,-
N#Cc1cncc(C#Cc2ccccc2)c1,.,.,-,-,-,-

# Screening data (PubChem)
